Reference: ChEMBL document CHEMBL3576866, “Discovery of a Cyclic Boronic Acid β-Lactamase Inhibitor (RPX7009) with Utility vs Class A Serine Carbapenemases” (J Med Chem, 2015)

What was measured:
Klebsiella oxytoca [1] = experiment: Inhibition of Klebsiella oxytoca KX1017 OXA-2 assessed as meropenem MIC at 4 ug/ml by broth microdilution method
[2] = target: T1, Class A carbapenemase (Enterobacter cloacae) (UniProt A7WP95); experiment: Inhibition of Enterobacter cloacae ECL1058 KPC-3 assessed as meropenem MIC at 4 ug/ml by broth microdilution method
T1 sequence (whole entry): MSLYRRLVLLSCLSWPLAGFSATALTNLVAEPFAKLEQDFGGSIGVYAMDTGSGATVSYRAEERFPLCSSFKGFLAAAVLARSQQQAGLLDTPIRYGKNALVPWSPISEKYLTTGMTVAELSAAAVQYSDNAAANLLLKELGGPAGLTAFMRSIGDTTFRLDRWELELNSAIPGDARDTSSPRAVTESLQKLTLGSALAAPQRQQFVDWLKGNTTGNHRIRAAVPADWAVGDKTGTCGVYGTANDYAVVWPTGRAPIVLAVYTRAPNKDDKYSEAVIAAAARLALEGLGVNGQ

[3] = target: Carbapenem-hydrolyzing beta-lactamase KPC (Klebsiella oxytoca) (UniProt Q848S6); experiment: Inhibition of Klebsiella oxytoca KX1019 KPC-2 assessed as meropenem MIC at 4 ug/ml by broth microdilution method
Chain of Carbapenem-hydrolyzing beta-lactamase KPC (Klebsiella oxytoca) (Q848S6 whole entry, the tested form may be a part): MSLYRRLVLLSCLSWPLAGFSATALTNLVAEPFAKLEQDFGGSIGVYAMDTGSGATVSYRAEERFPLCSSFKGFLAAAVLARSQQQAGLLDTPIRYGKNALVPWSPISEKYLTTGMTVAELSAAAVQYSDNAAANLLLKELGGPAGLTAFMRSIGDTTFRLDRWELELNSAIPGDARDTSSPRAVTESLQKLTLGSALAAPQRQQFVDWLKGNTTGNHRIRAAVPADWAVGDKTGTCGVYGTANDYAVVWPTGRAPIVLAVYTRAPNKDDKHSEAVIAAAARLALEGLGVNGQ
Procedure, shortened: (§1)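 CLSI broth microdilution (M07-A9, 2012) MIC of the carbapenem against clinical serine carbapenemase-producing strain, tested alone and with the inhibitor held at a fixed 4 μg/mL.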

Klebsiella oxytoca [4] = experiment: Inhibition of Klebsiella oxytoca KX1017 SHV-30 assessed as meropenem MIC at 4 ug/ml by broth microdilution method
[5] = target: Beta lactamase TEM-1 (Klebsiella pneumoniae) (UniProt Q7B899); experiment: Inhibition of Klebsiella pneumoniae KP1087 TEM-1 assessed as ertapenem MIC at 4 ug/ml by broth microdilution method; procedure, shortened: as §1
Chain of Beta lactamase TEM-1 (Klebsiella pneumoniae) (Q7B899 as listed by the source): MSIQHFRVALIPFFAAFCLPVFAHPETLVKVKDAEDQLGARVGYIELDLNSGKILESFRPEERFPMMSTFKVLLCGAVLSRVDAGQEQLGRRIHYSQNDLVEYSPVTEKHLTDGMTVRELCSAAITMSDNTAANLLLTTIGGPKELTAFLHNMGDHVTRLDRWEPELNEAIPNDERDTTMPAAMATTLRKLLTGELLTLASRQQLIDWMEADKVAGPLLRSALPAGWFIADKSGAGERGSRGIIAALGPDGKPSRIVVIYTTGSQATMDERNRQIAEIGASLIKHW

[6] = target: Beta lactamase TEM-1 (Klebsiella pneumoniae) (UniProt Q7B899); experiment: Inhibition of Klebsiella pneumoniae KP1087 TEM-1 assessed as imipenem MIC at 4 ug/ml by broth microdilution method
Procedure, shortened: (§2)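 Carbapenem MIC by CLSI broth microdilution (M07-A9), carbapenem titrated with inhibitor held at fixed 4 μg/mL, against clinical serine-carbapenemase-producing strain KP1087 (KPC-2, CTX-M-15, SHV-11, TEM-1; double porin mutant).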

[7] = Volume of distribution in rat at 100 mg/kg, iv administered as 0.5 hrs infusion by HPLC-MS method; assay type: ADME, organism-based; details: in vivo
[8] = target: Beta-lactamase (Enterobacter cloacae) (UniProt P05364); experiment: Inhibition of Enterobacter cloacae ECL1002 AmpC assessed as cefepime MIC at 4 ug/ml by broth microdilution method
Chain of Beta-lactamase (Enterobacter cloacae) (P05364 21-381 limits assumed): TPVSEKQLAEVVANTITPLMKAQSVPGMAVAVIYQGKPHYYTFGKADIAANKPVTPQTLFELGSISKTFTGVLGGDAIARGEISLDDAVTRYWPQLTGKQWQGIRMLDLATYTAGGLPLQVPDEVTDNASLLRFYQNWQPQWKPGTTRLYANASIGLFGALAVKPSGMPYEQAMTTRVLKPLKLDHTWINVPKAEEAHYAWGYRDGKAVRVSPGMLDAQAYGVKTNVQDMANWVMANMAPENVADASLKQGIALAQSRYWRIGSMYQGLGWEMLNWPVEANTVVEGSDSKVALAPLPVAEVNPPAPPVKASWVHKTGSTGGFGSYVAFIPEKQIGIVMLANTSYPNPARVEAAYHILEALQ

[9] = target: Beta-lactamase (Klebsiella pneumoniae) (UniProt Q93LQ9); experiment: Inhibition of Klebsiella pneumoniae KP1084 KPC-3 assessed as imipenem MIC at 4 ug/ml by broth microdilution method
Chain of Beta-lactamase (Klebsiella pneumoniae) (Q93LQ9 as listed by the source): as the sequence (Q848S6 whole entry, the tested form may be a part) above

Klebsiella oxytoca [10] = experiment: Inhibition of Klebsiella oxytoca KX1019 OXA-2 assessed as meropenem MIC at 4 ug/ml by broth microdilution method
[11] = target: Beta lactamase TEM-1 (Klebsiella pneumoniae) (UniProt Q7B899); experiment: Inhibition of Klebsiella pneumoniae KP1087 TEM-1 assessed as biapenem MIC at 4 ug/ml by broth microdilution method; procedure, shortened: as §2
Klebsiella pneumoniae [12] = experiment: Inhibition of Klebsiella pneumoniae KP1087 CTX-M-15 assessed as ertapenem MIC at 4 ug/ml by broth microdilution method; procedure, shortened: as §1
Klebsiella pneumoniae [13] = experiment: In vivo inhibition of KPC in Klebsiella pneumoniae KP1074 in Swiss webster neutropenic mouse lung infection model assessed as biapenem deltalog10CFU in lung at 50 mg/kg, ip administered every 2 hrs starting at 2 hrs postinfection measured after 24 hrs; assay type: functional
Escherichia coli [14] = experiment: Inhibition of Escherichia coli EC1008 CTX-M-3 assessed as cefepime MIC at 4 ug/ml by broth microdilution method
Procedure, shortened: (§3)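 CLSI broth microdilution (M07-A9) against clinical strains expressing serine β-lactamases.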

[15] = target: Beta lactamase TEM-1 (Klebsiella pneumoniae) (UniProt Q7B899); experiment: Inhibition of Klebsiella pneumoniae KP1004 TEM-1 assessed as imipenem MIC at 4 ug/ml by broth microdilution method; procedure, shortened: as §1
[16] = Inhibition of Escherichia coli recombinant CTX-M-15 assessed as substrate nitrocefin degradation preincubated for 10 mins followed by substrate addition measured every 10 secs for 10 mins by spectrophotometric analysis
Procedure, shortened: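 β-Lactamases purified from overexpressing recombinant E. coli. Enzyme preincubated with inhibitor at varying concentrations for 10 min at room temperature in 50 mM Na phosphate pH 7.0, 0.1 mg/mL BSA. Then 50 μM nitrocefin (final) added and cleavage read at 490 nm every 10 s for 10 min. Ki derived by the Waley method.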

[17] = target: Beta-lactamase (Klebsiella pneumoniae) (UniProt Q93LQ9); experiment: Inhibition of Klebsiella pneumoniae KP1004 KPC 2 carbapenemase assessed as minimum concentration required to reduce biapenem MIC from […] ug/ml to 1 ug/mL by broth microdilution method
Enterobacter cloacae = experiment: Inhibition of Enterobacter cloacae ECL1058 SHV-11 assessed as meropenem MIC at 4 ug/ml by broth microdilution method
Klebsiella oxytoca [18] = experiment: Inhibition of Klebsiella oxytoca KX1019 OXA-2 assessed as ertapenem MIC at 4 ug/ml by broth microdilution method
[19] = AUC in human at 1 g administered as 3 hrs of infusion; assay type: ADME, organism-based; details: in vivo, iv
Escherichia coli [20] = experiment: Inhibition of Escherichia coli EC1011 TEM-26 assessed as cefepime MIC at 4 ug/ml by broth microdilution method; procedure, shortened: as §3
Klebsiella pneumoniae [21] = experiment: Inhibition of Klebsiella pneumoniae KP1004 KPC-2 assessed as meropenem MIC at 4 ug/ml by broth microdilution method; procedure, shortened: as §1
Trypsin = Trypsin (Homo sapiens, UniProt P07477+P07478+P35030); experiment: Inhibition of trypsin (unknown origin) using N-Bz-R-AMC as substrate preincubated for 10 mins followed by substrate addition measured for 30 mins by spectrophotometric analysis; assay type: protein assay
Procedure, shortened: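 Trypsin in 50 mM Tris-HCl, pH 8.0, 10 mM CaCl2, 100 mM NaCl. Preincubated 10 min at 37 °C with varied inhibitor. N-Bz-R-AMC (listed at 200 μM) was then added and fluorescence read for 30 min. Rates were vs untreated control; IC50 is the concentration giving 50% inhibition.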

[22] = target: Carbapenem-hydrolyzing beta-lactamase KPC (Klebsiella oxytoca) (UniProt Q848S6); experiment: Inhibition of Klebsiella oxytoca KX1017 KPC-2 assessed as biapenem MIC at 4 ug/ml by broth microdilution method
[23] = Clearance in rat at 1000 mg/kg, iv administered as 0.5 hrs infusion by HPLC-MS method; assay type: ADME, organism-based; details: in vivo
Klebsiella oxytoca [24] = experiment: Inhibition of Klebsiella oxytoca KX1017 SHV-30 assessed as imipenem MIC at 4 ug/ml by broth microdilution method
Chymase = Chymase (Homo sapiens, UniProt P23946); experiment: Inhibition of chymase (unknown origin) using Suc-AAPF-AMC as substrate preincubated for 10 mins followed by substrate addition measured for 30 mins by spectrophotometric analysis
Chain of Chymase (P23946 whole entry): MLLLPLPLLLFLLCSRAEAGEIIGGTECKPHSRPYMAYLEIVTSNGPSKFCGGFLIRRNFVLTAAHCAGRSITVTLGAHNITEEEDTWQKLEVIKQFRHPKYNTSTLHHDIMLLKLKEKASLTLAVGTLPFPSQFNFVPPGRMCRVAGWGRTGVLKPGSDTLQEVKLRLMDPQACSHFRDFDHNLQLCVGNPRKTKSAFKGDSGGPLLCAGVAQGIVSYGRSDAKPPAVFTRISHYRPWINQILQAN
Procedure, shortened: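 Commercial chymase in 100 mM Tris, pH 8.0, 2 M NaCl, 0.01% Triton X-100. Mixed with inhibitor at various concentrations for 10 min at 37 °C before Suc-AAPF-AMC (listed at 40 μM), then fluorescence followed for 30 min. Rates were taken relative to a no-treatment control; IC50 is the concentration giving 50% inhibition.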

O=C(O)C[C@@H]1CC[C@H](NC(=O)Cc2cccs2)B(O)O1 [VABORBACTAM]
MIC (Klebsiella oxytoca [1]): < 0.06 µg/mL | MIC [2]: < 0.06 µg/mL | MIC [3]: < 0.06 µg/mL | MIC (Klebsiella oxytoca [4]): < 0.06 µg/mL | MIC [5]: 2 µg/mL | MIC [6]: 0.25 µg/mL | Vd [7]: 0.97 L/kg | MIC [8]: 0.5 µg/mL | MIC [9]: 0.25 µg/mL | MIC (Klebsiella oxytoca [10]): < 0.06 µg/mL | MIC [11]: 0.25 µg/mL | MIC (Klebsiella pneumoniae [12]): 2 µg/mL | deltalog10CFU (Klebsiella pneumoniae [13]): -2.19 | MIC (Escherichia coli [14]): 4 µg/mL | MIC [15]: < 0.06 µg/mL | Ki [16]: 0.044 µM | MEC [17]: 0.02 µg/mL | MIC (Enterobacter cloacae): < 0.06 µg/mL | MIC (Klebsiella oxytoca [18]): 0.25 µg/mL | AUC at 3 h [19]: 100000 ng·h/mL | MIC (Escherichia coli [20]): 2 µg/mL | MIC (Klebsiella pneumoniae [21]): ≤ 0.06 µg/mL | IC50 (Trypsin): > 1000 µM | MIC [22]: < 0.06 µg/mL | clearance [23]: 16.2 mL/min/kg | MIC (Klebsiella oxytoca [24]): 0.13 µg/mL | IC50 (Chymase): > 1000 µM
